Reference: ChEMBL document CHEMBL2396536, “Curcuminoids block TGF-β signaling in human breast cancer cells and limit osteolysis in a murine model of breast cancer bone metastasis” (J Nat Prod, 2013)
Active and inactive are the calls of the source. No cut-off for these calls is given here.

Each molecule was assayed on MDA-MB-231 (assay: Cytotoxicity against human MDA-MB-231 cells assessed as cell viability by MTT assay). Conditions: not given.
Assay type: cell-based
Outline: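 MDA-MB-231 plated at 5 × 10^4 cells/cm2 and held overnight in DMEM with 10% FBS at 37°C and 5% CO2. Pre-incubated 4 h with compound in 2% FBS DMEM, then medium refreshed with TGF-β1 (5 ng/mL) for 24 h. Cell number read by MTT reduction.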

Row | Compound | MTC
1 | COc1cc(/C=C/C(=O)CC(=O)/C=C/c2ccc(O)c(OC)c2)ccc1O [CURCUMIN] | 82 µM

What follows are molecules tested on MDA-MB-231 (assay: Inhibition of osteolytic bone metastases in human MDA-MB-231 cells xenografted in athymic nude mouse left cardiac ventricle assessed as reduction in lytic bone lesion area at 25 to 50 mg/kg, ip administered every other day for 3 weeks measured on day 21 relative to control). Conditions: dose mg/kg 25-50; route intraperitoneal.
Assay type: functional, Heart left ventricle
Outline: (§1)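 Four-week female athymic nude mice inoculated with 1 × 10^5 MDA-MB-231 cells in 0.1 mL PBS into the left cardiac ventricle. Dosed ip at 25 or 50 mg/kg or vehicle every other day from day 1 for 21 days, n = 11/group. Lytic lesion area quantified on radiographs on days 12, 16 and 21. Two-way ANOVA with Bonferroni.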

Row | Compound | inhibition (INH)
2 | COc1cc(/C=C/C(=O)CC(=O)/C=C/c2ccc(O)c(OC)c2)ccc1O [CURCUMIN] | 57%

The molecules below were run on Mus musculus (assay: Effect on orthotopic tumor mass in human MDA-MB-231 cells xenografted athymic nude mouse mammary fat pad at 25 to 50 mg/kg, ip administered every other day for 3 weeks). Conditions: not given.

Row | Compound | Activity
3 | COc1cc(/C=C/C(=O)CC(=O)/C=C/c2ccc(O)c(OC)c2)ccc1O [CURCUMIN] | inactive

Each molecule was assayed on Mus musculus (assay: Toxicity in human MDA-MB-231 cells xenografted athymic nude mouse left cardiac ventricle assessed as effect on alanine aminotransferase at 25 mg/kg, ip administered every other day for 3 weeks (reference value: 7.04 +/- 2.2 U/L)). Conditions: in vivo, 504 h.
Assay type: organism-based, Heart
Design: dose 25 mg/kg, route intraperitoneal

Row | Compound | Activity
4 | COc1cc(/C=C/C(=O)CC(=O)/C=C/c2ccc(O)c(OC)c2)ccc1O [CURCUMIN] | 7.13 U/L

Each molecule was assayed against Mothers against decapentaplegic homolog 2 (Homo sapiens) (UniProt Q15796) (assay: Inhibition of TGF-beta-induced Smad2 phosphorylation in human MDA-MB-231 cells treated 12 hrs before TGF-beta challenge measured after 1 hr by Western blotting). Conditions: not given.
Assay type: cell-based
Outline: (§2)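 Subconfluent MDA-MB-231 pre-treated 12 h with compound (80 μM), then TGF-β (5 ng/mL) for 1 h. RIPA whole-cell lysates (18 μg) run on SDS-PAGE and transferred to PVDF. Probed with rabbit anti-phospho-Smad2, phospho-Smad3, phospho-p38 or Ets-1 (1:1000, overnight, 4 °C). β-actin used as loading control. Chemiluminescent detection; three independent experiments.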

Mothers against decapentaplegic homolog 2 (Homo sapiens), sequence (Q15796 whole entry): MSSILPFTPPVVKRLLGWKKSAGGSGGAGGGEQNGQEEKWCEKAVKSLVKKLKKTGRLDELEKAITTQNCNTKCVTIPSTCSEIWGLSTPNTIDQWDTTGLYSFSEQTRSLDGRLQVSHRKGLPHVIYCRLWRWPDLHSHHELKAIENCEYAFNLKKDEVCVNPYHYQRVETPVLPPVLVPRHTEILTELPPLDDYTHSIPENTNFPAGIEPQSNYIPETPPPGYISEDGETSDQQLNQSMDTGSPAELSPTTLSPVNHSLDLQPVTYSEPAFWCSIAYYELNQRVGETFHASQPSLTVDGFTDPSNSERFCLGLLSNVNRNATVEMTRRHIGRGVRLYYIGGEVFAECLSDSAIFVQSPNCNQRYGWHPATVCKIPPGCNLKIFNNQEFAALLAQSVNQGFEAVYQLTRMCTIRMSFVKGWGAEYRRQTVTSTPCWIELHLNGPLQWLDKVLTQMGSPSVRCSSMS

Row | Compound | inhibition
5 | COc1cc(/C=C/C(=O)CC(=O)/C=C/c2ccc(O)c(OC)c2)ccc1O [CURCUMIN] | Active

The molecules below were run on Mus musculus (assay: Toxicity in human MDA-MB-231 cells xenografted athymic nude mouse left cardiac ventricle assessed as effect on liver weight at 50 mg/kg, ip administered every other day for 3 weeks (reference value: 1 +/- 0.10 gram)). Conditions: in vivo, 504 h.
Assay type: organism-based, Heart
Design: dose 50 mg/kg, route intraperitoneal

Row | Compound | Activity
6 | COc1cc(/C=C/C(=O)CC(=O)/C=C/c2ccc(O)c(OC)c2)ccc1O [CURCUMIN] | 1.1 g

These molecules were tested on MDA-MB-231 (assay: Inhibition of osteolytic bone metastases in human MDA-MB-231 cells xenografted in athymic nude mouse left cardiac ventricle assessed as reduction of bone-tumor interface at 25 mg/kg, ip administered every other day for 3 weeks). Conditions: MDA-MB-231, Heart left ventricle, 504 h, route intraperitoneal.
Assay type: functional
Outline: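 Intracardiac MDA-MB-231 model in nude mice, dosed ip every other day for 21 days. Mid-sagittal tibia and femur sections TRAP-stained. TRAP+ multinucleated (>3 nuclei) cells counted at 40x along the tumor-bone interface. Expressed as osteoclasts per mm of interface.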

Row | Compound | inhibition in vivo at 25 mg/kg
7 | COc1cc(/C=C/C(=O)CC(=O)/C=C/c2ccc(O)c(OC)c2)ccc1O [CURCUMIN] | 53%

Each molecule was assayed on MDA-MB-231 (assay: Inhibition of osteolytic bone metastases in human MDA-MB-231 cells xenografted in athymic nude mouse left cardiac ventricle assessed as reduction of bone lysis at 25 to 50 mg/kg, ip administered every other day for 3 weeks measured on day 21). Conditions: dose mg/kg 25-50; route intraperitoneal.
Assay type: functional, Heart left ventricle
Outline: as §1

Row | Compound | inhibition (INH)
8 | COc1cc(/C=C/C(=O)CC(=O)/C=C/c2ccc(O)c(OC)c2)ccc1O [CURCUMIN] | >50%

These molecules were tested on Mus musculus (assay: Toxicity in human MDA-MB-231 cells xenografted athymic nude mouse left cardiac ventricle assessed as effect on white blood cells at 25 mg/kg, ip administered every other day for 3 weeks (reference value: 5.84 +/- 1.3 K/uL)). Conditions: in vivo, 504 h.

Row | Compound | Activity
9 | COc1cc(/C=C/C(=O)CC(=O)/C=C/c2ccc(O)c(OC)c2)ccc1O [CURCUMIN] | 4.69 K/uL

The molecules below were run on MDA-MB-231 (assay: Inhibition of TGF-beta-induced PTHrP secretion in human MDA-MB-231 cells treated 4 hrs before TGF-beta challenge measured after 24 hrs by radioimmunoassay). Conditions: not given.
Assay type: functional, cell-based
Outline: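 MDA-MB-231 plated at 5 × 10^4 cells/cm2 and held overnight in DMEM with 10% FBS. Pre-treated 4 h with compound (0.1–100 μM in methods; 0.1–300 μM in legend) in 2% FBS, then recombinant human TGF-β1 (5 ng/mL) or medium alone for 24 h. PTHrP measured in conditioned media by radioimmunoassay, n = 4 wells/group. IC50 from four-parameter logistic fit.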

Row | Compound | IC50 | inhibition
10 | COc1cc(/C=C/C(=O)CC(=O)/C=C/c2ccc(O)c(OC)c2)ccc1O [CURCUMIN] | 24 µM | Dose-dependent effect

Same assay, conditions: read-out: MEC

Row | Compound | minimal effective concentration
11 | COc1cc(/C=C/C(=O)CC(=O)/C=C/c2ccc(O)c(OC)c2)ccc1O [CURCUMIN] | 13 µM

What follows are molecules tested on Mus musculus (assay: Toxicity in human MDA-MB-231 cells xenografted athymic nude mouse left cardiac ventricle assessed as effect on hematocrit at 25 mg/kg, ip administered every other day for 3 weeks (reference value: 30.2 +/- 1.5%)). Conditions: in vivo, 504 h.
Assay type: organism-based, Heart
Design: dose 25 mg/kg, route intraperitoneal

Row | Compound | Activity
12 | COc1cc(/C=C/C(=O)CC(=O)/C=C/c2ccc(O)c(OC)c2)ccc1O [CURCUMIN] | 30.6%

These molecules were tested on MDA-MB-231 (assay: Inhibition of osteolytic bone metastases in human MDA-MB-231 cells xenografted in athymic nude mouse left cardiac ventricle assessed as improvement in host survival at 25 to 50 mg/kg, ip administered every other day for 3 weeks measured on day 16 relative to vehicle-treated control). Conditions: Heart left ventricle.
Assay type: functional, organism-based
Outline: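 Intracardiac MDA-MB-231 nude mice (n = 11/group) dosed ip every other day for 3 weeks. Survival shown by Kaplan–Meier and analyzed by logrank test with post-hoc logrank test for trend.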

Row | Compound | Activity
13 | COc1cc(/C=C/C(=O)CC(=O)/C=C/c2ccc(O)c(OC)c2)ccc1O [CURCUMIN] | Active

What follows are molecules tested on Mus musculus (assay: Toxicity in human MDA-MB-231 cells xenografted athymic nude mouse left cardiac ventricle assessed as effect on platelets at 25 mg/kg, ip administered every other day for 3 weeks (reference value: 513 +/- 54 K/uL)). Conditions: in vivo, 504 h.
Assay type: organism-based, Heart
Design: dose 25 mg/kg, route intraperitoneal

Row | Compound | Activity
14 | COc1cc(/C=C/C(=O)CC(=O)/C=C/c2ccc(O)c(OC)c2)ccc1O [CURCUMIN] | 485 K/uL

The molecules below were run against MAP kinase p38 (Homo sapiens) (UniProt O15264+Q15759+Q16539+P53778) (assay: Inhibition of TGF-beta-induced p38 phosphorylation in human MDA-MB-231 cells treated 12 hrs before TGF-beta challenge measured after 1 hr by Western blotting). Conditions: not given.
Assay type: cell-based
Outline: as §2

Row | Compound | inhibition
15 | COc1cc(/C=C/C(=O)CC(=O)/C=C/c2ccc(O)c(OC)c2)ccc1O [CURCUMIN] | inactive
